Results on ten molecules are retold here after ChEMBL document CHEMBL4229395, “Photoactivated 2,3-distyrylindoles kill multi-drug resistant bacteria” (Bioorg Med Chem Lett, 2018).

For data set [1], the system named is Staphylococcus aureus. The experiment in a line: Bactericidal activity against methicillin-resistant Staphylococcus aureus ATCC BAA-44 at 5 uM irradiated with white light for 2 mins and measured after overnight incubation by drip-streak plate method. Format: functional, organism-based. A digest of the protocol:
(§1)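 MRSA ATCC BAA-44 cells incubated with a range of compound concentrations, then irradiated for 2 min with a white-light lamp or kept in the dark. Colonies were counted at the dilution giving 30–300 colonies. Each experiment had 3 replicates and was repeated in 3 independent experiments.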

Data set [2] deals with Staphylococcus aureus. Put plainly: Bactericidal activity against methicillin-resistant Staphylococcus aureus ATCC BAA-44 at 30 nM irradiated with white light for 2 mins and measured after overnight incubation by drip-streak plate method relative to control. Format: functional. In short, it runs like this:
as §1

Data set [3] has as its system Klebsiella pneumoniae. The experiment in a line: Bactericidal activity against carbapenem-resistant Klebsiella pneumoniae ATCC BAA-2146 at 2 ug/ml incubated under dark condition. Format: ADME, organism-based.
Data set [4] concerns Pseudomonas aeruginosa. The experiment in a line: Bactericidal activity against Pseudomonas aeruginosa ATCC BAA-2114 at 2 ug/ml incubated under dark condition. Type of data set: ADME, organism-based.
For data set [5], the system named is Escherichia coli. Put plainly: Bactericidal activity against Escherichia coli ATCC 25922 at 2 ug/ml incubated under dark condition. Format: ADME, organism-based.
Data set [6] deals with Acinetobacter baumannii. Put plainly: Bactericidal activity against Acinetobacter baumannii ATCC BAA1797 at 1.25 ug/ml incubated under dark condition. Format: ADME, organism-based.
Data set [7] can be described thus: Induction of singlet oxygen generation at 1285 nm at 10 uM. Type of data set: functional.
Data set [8] can be described thus: Dark toxicity against human MCF7 cells assessed as decrease in cell viability by MTT assay. Type of data set: cell-based. In short, it runs like this: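 MCF-7 breast adenocarcinoma cells were incubated with compound without light. Viability was read by MTT colorimetric assay, and IC50 was derived from the concentration–response.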
(Formazan colour is commonly taken as a measure of viable cells.)

Data set [9] concerns Escherichia coli. The experiment in a line: Bactericidal activity against Escherichia coli ATCC 25922 at 5 uM in presence of light and polymyxin E relative to control. Format: functional.
Data set [10] concerns Staphylococcus aureus. The experiment in a line: Bactericidal activity against Staphylococcus aureus ATCC 29213 at 1 uM incubated under dark condition. Format: ADME, organism-based.
Data set [11] has as its system Acinetobacter baumannii. The experiment in a line: Bactericidal activity against Acinetobacter baumannii ATCC BAA1797 at 5 uM in presence of light and polymyxin E relative to control. Format: functional.
Data set [12] deals with Klebsiella pneumoniae. The experiment in a line: Bactericidal activity against carbapenem-resistant Klebsiella pneumoniae ATCC BAA-2146 at 5 uM incubated under dark condition. Type of data set: ADME, organism-based.
In data set [13] the test system is Streptococcus mutans. The experiment in a line: Bactericidal activity against Streptococcus mutans Ward's 85W 2357 at 1 uM incubated under dark condition. Format: ADME, organism-based. In short, it runs like this: (§2)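 Bacterial suspensions (about 10^8 CFU/mL) were incubated with the compound at a range of concentrations and kept in the dark, the unirradiated control for a 2 min white-light exposure. Samples were diluted 10-fold, drip-streaked on TSA and incubated overnight at 37 °C. Colonies were counted at the dilution giving 30–300 colonies.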

Data set [14] deals with Staphylococcus aureus. The experiment in a line: Bactericidal activity against methicillin-resistant Staphylococcus aureus ATCC BAA-44 incubated under dark condition and measured after overnight incubation by drip-streak plate method. Type of data set: ADME, organism-based. The settings on record: in vitro. A digest of the protocol:
as §1

The test system of data set [15] is Escherichia coli. Put plainly: Bactericidal activity against Escherichia coli ATCC 25922 at 5 uM incubated under dark condition in presence of polymyxin E. Format: ADME, organism-based.
The subject of data set [16] is Staphylococcus aureus. Put plainly: Disruption of cell membrane in methicillin-resistant Staphylococcus aureus ATCC BAA-44 in presence of light by scanning electron microscopic method. Format: functional, organism-based.
Data set [17] has as its system Staphylococcus aureus. The experiment in a line: Bactericidal activity against methicillin-resistant Staphylococcus aureus ATCC BAA-44 at 1 uM irradiated with white light through mask for 2 mins and measured after overnight incubation. Format: functional, organism-based. In short, it runs like this:
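MRSA ATCC BAA-44 cells were pre-treated with compound at 1 μM and spread over an agar plate. The plate was irradiated with white light through a mask for 2 min, incubated overnight at 37 °C and photographed to show where colonies grew.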

Data set [18] can be described thus: Induction of singlet oxygen generation at 1210 nm. Format: functional.
The test system of data set [19] is Escherichia coli. The experiment in a line: Bactericidal activity against Escherichia coli ATCC 25922 at 2 ug/ml in presence of light. Type of data set: functional, organism-based.
The subject of data set [20] is Staphylococcus aureus. Put plainly: Disruption of cell membrane in methicillin-resistant Staphylococcus aureus ATCC BAA-44 at 10 uM incubated under dark condition by propidium iodide staining-based assay. Format: organism-based. A digest of the protocol: (§3)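 MRSA ATCC BAA-44 cells were treated with compound with or without light, then stained with propidium iodide. Red PI fluorescence marks membrane disruption; green fluorescence comes from the compound. Phenylarsine oxide was the positive control.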

The subject of data set [21] is Pseudomonas aeruginosa. Put plainly: Bactericidal activity against Pseudomonas aeruginosa ATCC BAA-2114 at 5 uM in presence of light. Format: functional, organism-based.
The test system of data set [22] is Escherichia coli. Put plainly: Bactericidal activity against Escherichia coli ATCC 25922 at 5 uM incubated under dark condition. Format: ADME, organism-based.
Data set [23] deals with Streptococcus pyogenes. The experiment in a line: Bactericidal activity against Streptococcus pyogenes ATCC 8133 at 1 uM in presence of light. Type of data set: functional, organism-based.
Data set [24] has as its system Pseudomonas aeruginosa. Put plainly: Bactericidal activity against Pseudomonas aeruginosa ATCC BAA-2114 at 5 uM incubated under dark condition. Format: ADME, organism-based.
Data set [25] concerns Klebsiella pneumoniae. Put plainly: Bactericidal activity against carbapenem-resistant Klebsiella pneumoniae ATCC BAA-2146 at 5 uM incubated under dark condition in presence of polymyxin E. Type of data set: ADME, organism-based.
Data set [26] relates to Acinetobacter baumannii. Put plainly: Bactericidal activity against Acinetobacter baumannii ATCC BAA1797 at 5 uM in presence of light. Format: functional, organism-based.
Data set [27] has as its system Staphylococcus aureus. Put plainly: Bactericidal activity against methicillin-resistant Staphylococcus aureus ATCC BAA1717 at 1 uM in presence of light. Format: functional, organism-based.
Data set [28] has as its system Acinetobacter baumannii. Put plainly: Bactericidal activity against Acinetobacter baumannii ATCC BAA1797 at 5 uM incubated under dark condition. Format: ADME, organism-based.
Data set [29] has as its system Staphylococcus aureus. Put plainly: Disruption of cell membrane in methicillin-resistant Staphylococcus aureus ATCC BAA-44 at 10 uM in presence of light by propidium iodide staining-based assay. Type of data set: functional, organism-based. A digest of the protocol: as §3
Data set [30] concerns Escherichia coli. The experiment in a line: Bactericidal activity against Escherichia coli ATCC 25922 at 5 uM in presence of light. Format: functional, organism-based.
For data set [31], the system named is Streptococcus pyogenes. Put plainly: Bactericidal activity against Streptococcus pyogenes ATCC 8133 at 1 uM incubated under dark condition. Type of data set: ADME, organism-based. A digest of the protocol:
as §2

The test system of data set [32] is Acinetobacter baumannii. Put plainly: Bactericidal activity against Acinetobacter baumannii ATCC BAA1797 at 1.25 ug/ml in presence of light. Format: functional, organism-based.
Data set [33] relates to Enterococcus faecalis. Put plainly: Bactericidal activity against Enterococcus faecalis ATCC 51299 at 1 uM incubated under dark condition. Format: ADME, organism-based. A digest of the protocol:
as §2

Data set [34] has as its system Klebsiella pneumoniae. The experiment in a line: Bactericidal activity against carbapenem-resistant Klebsiella pneumoniae ATCC BAA-2146 at 5 uM in presence of light. Type of data set: functional, organism-based.
Data set [35] concerns Staphylococcus aureus. Put plainly: Bactericidal activity against Staphylococcus aureus ATCC 29213 at 1 uM in presence of light. Type of data set: functional, organism-based.
Data set [36] relates to Staphylococcus aureus. Put plainly: Disruption of cell membrane in methicillin-resistant Staphylococcus aureus ATCC BAA-44 incubated under dark condition by scanning electron microscopic method. Format: organism-based.
For data set [37], the system named is Enterococcus faecalis. The experiment in a line: Bactericidal activity against Enterococcus faecalis ATCC 51299 at 1 uM in presence of light. Type of data set: functional, organism-based.
In data set [38] the test system is Pseudomonas aeruginosa. Put plainly: Bactericidal activity against Pseudomonas aeruginosa ATCC BAA-2114 at 5 uM in presence of light and polymyxin E. Type of data set: functional, organism-based.
Data set [39] has as its system Klebsiella pneumoniae. Put plainly: Bactericidal activity against carbapenem-resistant Klebsiella pneumoniae ATCC BAA-2146 at 5 uM in presence of light and polymyxin E. Type of data set: functional, organism-based.
Data set [40] deals with Staphylococcus aureus. Put plainly: Bactericidal activity against methicillin-resistant Staphylococcus aureus ATCC BAA-44 at 0.1 uM irradiated with white light for 2 mins and measured after overnight incubation by drip-streak plate method relative to control. Type of data set: functional. A digest of the protocol: as §1
Data set [41] has as its system Pseudomonas aeruginosa. Put plainly: Bactericidal activity against Pseudomonas aeruginosa ATCC BAA-2114 at 2 ug/ml in presence of light. Format: functional, organism-based.
In data set [42] the test system is Klebsiella pneumoniae. Put plainly: Bactericidal activity against carbapenem-resistant Klebsiella pneumoniae ATCC BAA-2146 at 2 ug/ml in presence of light. Type of data set: functional, organism-based.
For data set [43], the system named is Streptococcus mutans. The experiment in a line: Bactericidal activity against Streptococcus mutans Ward's 85W 2357 at 1 uM in presence of light. Type of data set: functional, organism-based.
Data set [44] relates to Staphylococcus aureus. Put plainly: Bactericidal activity against methicillin-resistant Staphylococcus aureus ATCC BAA-44 irradiated with white light for 2 mins and measured after overnight incubation by drip-streak plate method. Type of data set: functional, organism-based. In short, it runs like this: as §1

pIC50: −log10 of the molar value. The source made the active and inactive calls. The rule behind the calls is not given here.

`Clc1cccc(/C=C/c2[nH]c3ccccc3c2/C=C/c2cccc(Cl)c2)c1`: in [1], the result was inactive.
In the case of `C(=C\c1[nH]c2ccccc2c1/C=C/c1ccccc1)/c1ccccc1`, in [2], the “fold change (FC)” value worked out at 5.
As for COLISTIN, the Activity result in data set [3], in [4], in data set [5] and in [6] was “Non-Toxic” each time.
`Clc1ccccc1/C=C/c1[nH]c2ccccc2c1/C=C/c1ccccc1Cl`: the result in data set [1] was Active.
For `O=C1OC2(c3cc(I)c(O)c(I)c3Oc3c2cc(I)c(O)c3I)c2c(Cl)c(Cl)c(Cl)c(Cl)c21`, the outcome in data set [7] was Active.
The term pIC50 denotes the IC50 on a negative log10 scale, so that one unit is a factor of ten. In the case of `CCn1cc(C(=O)O)c(=O)c2cc(F)c(N3CCNCC3)cc21` [NORFLOXACIN], the negative-log IC50 (pIC50) in [8] is 4.86.
As to `Clc1ccc(/C=C/c2[nH]c3ccccc3c2/C=C/c2ccc(Cl)cc2)cc1`, the Activity in data set [9] was 7 deltalog10CFU/ml; in [10], “Non-Toxic”; in [11], 7 deltalog10CFU/ml; in [12] it was “Non-Toxic”; in data set [13] it was “Non-Toxic”; in [14], “Dose-dependent effect”. The Activity result in [15] is “Toxic”; in data set [18] it was “Dose-dependent effect”; in data set [20], “Non-Toxic”; in data set [22], “Non-Toxic”; in data set [24], “Non-Toxic”; in data set [25], “Toxic”. Further, the Activity result is “Non-Toxic” in [28]; “Non-Toxic” in data set [31]; “Non-Toxic” in data set [33]; “Non-Toxic” in [36]; 5 deltalog10CFU/ml in data set [40]; “Dose-dependent effect” in data set [44]. The outcome in data set [16], in data set [17], in [23], in data set [27], in data set [29] and in data set [35] was Active. Further, the outcome in [37], in data set [38], in data set [39] and in data set [43] was Active. Besides, the outcome in data set [19], in data set [21], in data set [26], in data set [30], in data set [32] and in [34] was inactive. Also, the outcome in data set [41] and in data set [42] was inactive. The negative-log IC50 (pIC50) in data set [8] was 4.33.
For the molecule `COc1ccc(/C=C/c2[nH]c3ccccc3c2/C=C/c2ccc(OC)cc2)cc1`, in data set [1], the result was inactive.
Take `CN(C)[C@@H]1C(O)=C(C(N)=O)C(=O)[C@@]2(O)C(O)=C3C(=O)c4c(O)cccc4[C@@](C)(O)[C@H]3C[C@@H]12` [TETRACYCLINE]: in data set [8], the pIC50 was 4.38.
On to `Fc1ccc(/C=C/c2[nH]c3ccccc3c2/C=C/c2ccc(F)cc2)cc1`, for which the result in data set [1] was inactive.
